# Published values pooled from the literature.
# ALDH1A1: Aldehyde dehydrogenase 1A1 (ALDH1A1, Homo sapiens, UniProt P00352)
# ALOX15: Polyunsaturated fatty acid lipoxygenase ALOX15 (ALOX15, Homo sapiens, UniProt P16050)
SMILES,target,test,conditions,measurement,value
OC[C@H]1OC(O)[C@H](O)[C@@H](O)[C@@H]1O (some centres unmarked),"Spliceosome RNA helicase DDX39B (DDX39B, Homo sapiens, UniProt Q13838)","binding, MST",,Kd,1860 µM
COc1nc(-c2cccc(-c3ccccc3)c2C)ccc1CNCCNC(=O)CCCCCCCCCCC(=O)N1CCN(CCNC(=O)c2cc3c(=O)n4cccc(C)c4nc3n(CCc3cccs3)c2=N)CC1,"Programmed cell death 1 ligand 1 (CD274, Homo sapiens, UniProt Q9NZQ7)","binding, BLI",,Kd,0.452 µM
CC(=O)N[C@H]1[C@H](O[C@H]2[C@H](O)[C@@H](NC(C)=O)C(O)O[C@@H]2CO)O[C@H](CO)[C@@H](O[C@@H]2O[C@H](CO)[C@@H](O)[C@H](O)[C@H]2NC(C)=O)[C@@H]1O (some centres unmarked),"MB (Equus caballus, UniProt P68082)",binding,,Kd,~346 µM
OC[C@H]1O[C@@H](Oc2ccc(O)c3cccc(O)c23)[C@H](O)[C@@H](O)[C@@H]1O,ALDH1A1,"enzyme activity, inhibitor, fluorescence",,IC50,< 10 µM
O=c1[nH]c(=O)c(Cc2cccc(C(F)(F)F)c2)c([C@H]2CC[C@H](c3ccccc3)CC2)[nH]1,"Solute carrier family 22 member 1 (SLC22A1, Homo sapiens, UniProt O15245)","transporter uptake, inhibitor",,IC50,> 1 µM
COc1nc2ccc(Br)cc2cc1[C@@H](c1ccccc1)[C@@](O)(CCN(C)C)c1cccc2ccccc12,ALDH1A1,"enzyme activity, inhibitor, fluorescence",,IC50,< 10 µM
NC/C(=C\F)COc1cccc(Cn2c(=S)[nH]c(=O)c3[nH]cnc32)c1,"Thyroid peroxidase (Homo sapiens, UniProt P07202)","enzyme activity, inhibitor",,IC50,13 µM
[C-]#[N+]CCOCCOc1ccc2c(-c3ccccc3C(=O)OCC)c3ccc(=O)cc-3oc2c1,ALOX15,"enzyme activity, inhibitor, absorbance",,IC50,20.8 µM
CNC(=O)[C@H](Cc1c[nH]c2ccccc12)NC(=O)[C@@H](CC(=O)NO)CC(C)C,"Matrilysin (MMP7, Homo sapiens, UniProt P09237)","enzyme activity, inhibitor",,IC50,0.00294 µM
O=C1OC2(c3ccc(O)cc3Oc3cc(O)ccc32)c2ccccc21,ALOX15,"enzyme activity, inhibitor, absorbance",,IC50,44.8 µM
COC(=O)C(C)n1nc(Cn2cc3cc(OCCF)c(Cl)cc3n2)c2ccccc2c1=O (racemic),"Sphingosine 1-phosphate receptor 1 (S1PR1, Homo sapiens, UniProt P21453)","ligand displacement, radioligand",cell membranes,IC50,> 1 µM
